Source: ChEMBL document CHEMBL4387734, “Design and synthesis of a novel series of cyanoindole derivatives as potent γ-secretase modulators” (Bioorg Med Chem Lett, 2019)
Values after ≈ are worked out from the molar mass of the structure shown.

Tests used:
[1] = Free drug concentration in mouse brain; type: ADME, tissue-based; conditions: in vivo
Outline: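 Free brain concentration calculated as fu,b × total brain level (μM), mouse 30 mg/kg p.o., 4 h.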

[2] = target: Gamma-secretase; assay: Inhibition of gamma secretase in human SKNBE2 cells expressing human APP695 assessed as reduction in Abeta42 levels incubated for 18 hrs by sandwich ELISA
[3] = test system: Mus musculus; assay: In vivo inhibition of gamma secretase in mouse assessed as assessed as reduction in Abeta42 levels in brain at 30 mg/kg, po measured after 4 hrs relative to control; type: functional
[4] = Drug concentration in mouse plasma at 30 mg/kg, po measured after 4 hrs by LC/MS/MS method; type: ADME, organism-based
Outline: (§1)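 Mice dosed orally at 30 mg/kg; plasma and brain sampled 4 h post-dose; compound quantified by qualified research LC–MS/MS; brain/plasma ratio at 4 h.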

[5] = Inhibition of gamma secretase in mouse Neuro2 cells expressing endogenous levels of amyloid precursor protein assessed as reduction in Abeta42 levels incubated for 18 hrs by sandwich ELISA; type: cell-based
Outline: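 IC50 as concentration reducing Aβ42 by 50%; mean of at least 2 determinations; mouse assay.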

[6] = Fraction of unbound in rat brain
[7] = Drug concentration in mouse brain at 30 mg/kg, po measured after 4 hrs by LC/MS/MS method; type: ADME, organism-based; conditions: read-out: Drug uptake; outline: as §1
[8] = test system: Mus musculus; assay: In vivo inhibition of gamma secretase in mouse increase in Abeta38 levels in brain at 30 mg/kg, po measured after 4 hrs relative to control; set-up: scale not given: the % may be the effect or the level left
[9] = target: Gamma-secretase (Homo sapiens) (UniProt Q96BI3+Q9NZ42+Q8WW43+P49768+Q92542+P49810); assay: Inhibition of gamma secretase in human SKNBE2 cells expressing human APP695 assessed as increase in Abeta38 levels at 10 uM incubated for 18 hrs by sandwich ELISA; type: cell-based; set-up: scale not given: the % may be the effect or the level left
[10] = Metabolic stability in mouse liver microsomes assessed as compound metabolism at 1 uM incubated for 15 mins; type: ADME, Microsome; conditions: read-out: Drug metabolism
Outline: (§2)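 Compound at 1 μM incubated 15 min with human, mouse or dog liver microsomes; percent metabolized reported.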

[11] = Metabolic stability in dog liver microsomes assessed as compound metabolism at 1 uM incubated for 15 mins; type: ADME, Canis lupus familiaris, Microsome; conditions: read-out: Drug metabolism; outline: as §2
[12] = target: hERG (KCNH2) (Homo sapiens, UniProt Q12809); assay: Inhibition of human ERG assessed as inhibition of IKr current at 3 uM by patch express assay
Outline: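 Human ERG: percent inhibition of IKr current at 3 μM.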

[13] = target: Cytochrome P450 2C9 (Homo sapiens, UniProt P11712); assay: Inhibition of CYP2C9 (unknown origin); type: ADME
[14] = target: Voltage-gated inwardly rectifying potassium channel KCNH2 (Homo sapiens, UniProt Q12809); assay: Inhibition of human ERG by receptor binding assay
Outline: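 Receptor binding on human hERG channel; IC50 reported.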

[15] = Lipophilicity, log P of the compound; type: physicochemical; conditions: octanol/water
[16] = Kinetic solubility of the compound in pH 7.4 buffer; type: physicochemical; conditions: read-out: Kinetic_solubility
[17] = target: Cytochrome P450 3A4 (Homo sapiens, UniProt P08684); assay: Activation of CYP3A4 (unknown origin) using midazolam; type: ADME
[18] = target: Cytochrome P450 2D6 (Homo sapiens, UniProt P10635); assay: Inhibition of CYP2D6 (unknown origin); type: ADME
[19] = Metabolic stability in human liver microsomes assessed as compound metabolism at 1 uM incubated for 15 mins; type: ADME, Microsome; conditions: read-out: Drug metabolism; outline: as §2
[20] = Ratio of drug concentration in brain to plasma of mouse at 30 mg/kg, po measured after 4 hrs by LC/MS/MS method; type: ADME, organism-based; conditions: read-out: BPR; outline: as §1
[21] = target: Cytochrome P450 2C19 (Homo sapiens, UniProt P33261); assay: Inhibition of CYP2C19 (unknown origin); type: ADME
Chain of Cytochrome P450 2C19 (P33261 whole entry): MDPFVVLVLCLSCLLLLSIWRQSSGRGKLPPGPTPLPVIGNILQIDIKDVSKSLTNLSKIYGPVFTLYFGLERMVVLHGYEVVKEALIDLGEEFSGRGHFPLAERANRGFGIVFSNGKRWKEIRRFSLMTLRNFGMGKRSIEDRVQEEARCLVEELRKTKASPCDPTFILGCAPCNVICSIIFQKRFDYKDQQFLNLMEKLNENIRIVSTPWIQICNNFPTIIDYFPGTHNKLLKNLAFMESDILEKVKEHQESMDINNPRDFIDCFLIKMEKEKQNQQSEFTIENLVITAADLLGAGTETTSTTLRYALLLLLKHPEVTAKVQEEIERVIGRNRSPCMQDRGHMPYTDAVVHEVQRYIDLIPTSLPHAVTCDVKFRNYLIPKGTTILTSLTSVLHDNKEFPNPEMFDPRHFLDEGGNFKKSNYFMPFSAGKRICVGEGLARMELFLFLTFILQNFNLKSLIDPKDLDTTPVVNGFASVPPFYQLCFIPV

Chain of Cytochrome P450 2D6 (P10635 whole entry): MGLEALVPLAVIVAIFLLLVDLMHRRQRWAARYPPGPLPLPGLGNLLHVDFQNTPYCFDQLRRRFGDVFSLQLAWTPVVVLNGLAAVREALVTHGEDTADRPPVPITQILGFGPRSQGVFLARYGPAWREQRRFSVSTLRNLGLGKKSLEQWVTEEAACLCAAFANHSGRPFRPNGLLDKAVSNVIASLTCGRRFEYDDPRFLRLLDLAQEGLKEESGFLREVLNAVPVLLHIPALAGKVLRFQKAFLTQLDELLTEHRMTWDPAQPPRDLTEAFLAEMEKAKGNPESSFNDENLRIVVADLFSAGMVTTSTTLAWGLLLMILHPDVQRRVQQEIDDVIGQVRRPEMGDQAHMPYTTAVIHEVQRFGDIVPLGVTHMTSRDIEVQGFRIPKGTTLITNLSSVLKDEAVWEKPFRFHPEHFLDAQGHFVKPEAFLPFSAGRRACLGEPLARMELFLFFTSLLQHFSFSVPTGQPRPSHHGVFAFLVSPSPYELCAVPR
Chain of Voltage-gated inwardly rectifying potassium channel KCNH2 (Q12809 whole entry): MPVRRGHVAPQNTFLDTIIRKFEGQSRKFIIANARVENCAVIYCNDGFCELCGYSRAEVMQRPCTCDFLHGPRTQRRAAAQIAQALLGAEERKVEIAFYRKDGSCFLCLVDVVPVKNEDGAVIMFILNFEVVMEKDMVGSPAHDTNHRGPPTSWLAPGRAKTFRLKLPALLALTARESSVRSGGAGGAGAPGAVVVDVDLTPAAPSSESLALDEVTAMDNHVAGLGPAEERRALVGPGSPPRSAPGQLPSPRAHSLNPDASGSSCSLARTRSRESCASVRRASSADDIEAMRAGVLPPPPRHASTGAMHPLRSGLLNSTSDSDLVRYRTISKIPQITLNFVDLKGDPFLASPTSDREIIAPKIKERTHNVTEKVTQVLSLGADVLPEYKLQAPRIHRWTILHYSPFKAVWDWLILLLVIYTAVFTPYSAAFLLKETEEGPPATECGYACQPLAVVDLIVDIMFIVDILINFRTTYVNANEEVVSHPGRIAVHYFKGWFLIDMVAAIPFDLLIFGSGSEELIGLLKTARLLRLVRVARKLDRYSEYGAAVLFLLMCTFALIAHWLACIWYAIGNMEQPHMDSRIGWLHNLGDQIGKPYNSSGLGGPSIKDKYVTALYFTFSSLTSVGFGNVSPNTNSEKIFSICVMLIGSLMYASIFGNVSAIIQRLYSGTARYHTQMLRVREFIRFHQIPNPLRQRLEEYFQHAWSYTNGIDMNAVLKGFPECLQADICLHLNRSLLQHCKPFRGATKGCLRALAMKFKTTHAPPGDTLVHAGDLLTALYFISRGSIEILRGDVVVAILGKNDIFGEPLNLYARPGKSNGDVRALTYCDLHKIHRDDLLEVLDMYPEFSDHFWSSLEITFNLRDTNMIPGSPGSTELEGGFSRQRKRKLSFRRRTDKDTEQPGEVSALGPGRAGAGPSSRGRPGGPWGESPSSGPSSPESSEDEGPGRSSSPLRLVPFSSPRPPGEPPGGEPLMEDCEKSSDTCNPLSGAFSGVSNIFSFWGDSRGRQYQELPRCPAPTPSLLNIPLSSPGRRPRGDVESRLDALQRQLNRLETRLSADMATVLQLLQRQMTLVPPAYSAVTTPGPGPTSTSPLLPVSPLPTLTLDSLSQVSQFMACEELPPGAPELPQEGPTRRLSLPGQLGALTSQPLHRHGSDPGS
Chain of hERG (KCNH2) (Q12809 whole entry): as above
Chain of Cytochrome P450 3A4 (P08684 whole entry): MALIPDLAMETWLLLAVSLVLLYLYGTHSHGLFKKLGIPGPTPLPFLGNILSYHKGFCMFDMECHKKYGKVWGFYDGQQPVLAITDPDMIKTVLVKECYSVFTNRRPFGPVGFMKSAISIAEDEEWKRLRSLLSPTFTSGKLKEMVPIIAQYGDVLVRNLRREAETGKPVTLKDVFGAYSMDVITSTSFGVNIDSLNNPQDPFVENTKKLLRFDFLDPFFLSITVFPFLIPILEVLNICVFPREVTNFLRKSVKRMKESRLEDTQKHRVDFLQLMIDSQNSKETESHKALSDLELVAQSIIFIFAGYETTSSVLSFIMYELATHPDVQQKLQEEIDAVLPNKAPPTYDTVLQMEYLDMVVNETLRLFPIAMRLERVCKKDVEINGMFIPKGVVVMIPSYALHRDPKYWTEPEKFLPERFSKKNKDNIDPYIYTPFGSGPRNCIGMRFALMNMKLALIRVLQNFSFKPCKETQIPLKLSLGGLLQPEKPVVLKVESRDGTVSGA
Chain of Cytochrome P450 2C9 (P11712 whole entry): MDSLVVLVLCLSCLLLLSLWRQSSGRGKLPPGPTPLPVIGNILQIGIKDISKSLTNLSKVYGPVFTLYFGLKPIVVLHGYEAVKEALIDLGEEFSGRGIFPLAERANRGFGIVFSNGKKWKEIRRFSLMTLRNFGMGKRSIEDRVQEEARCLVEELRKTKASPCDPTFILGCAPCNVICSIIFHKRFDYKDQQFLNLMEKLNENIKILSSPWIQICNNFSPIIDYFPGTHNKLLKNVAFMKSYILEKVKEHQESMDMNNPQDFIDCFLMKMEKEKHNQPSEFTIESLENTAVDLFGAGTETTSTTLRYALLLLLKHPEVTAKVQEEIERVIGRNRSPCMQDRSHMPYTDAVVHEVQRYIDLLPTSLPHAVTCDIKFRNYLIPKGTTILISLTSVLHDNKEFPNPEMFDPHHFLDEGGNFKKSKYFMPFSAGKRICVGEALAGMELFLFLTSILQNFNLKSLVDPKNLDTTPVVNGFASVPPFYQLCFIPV

SMILES | IC50 [2] [µM] | inhibition in vivo at 30 mg/kg [3] [%] | concentration at 4 h [4] [µM] | IC50 [5] [µM] | concentration at 4 h [7] [µM] | Activity [8] [%] | other results
COc1c(C#N)ccc2[nH]c(-c3cn4c(n3)[C@H](c3ccc(F)cc3C)OCC4)cc12 | 0.023 | 45 | 9.2 | 0.016 | 6.9 | 122 | Drug uptake(free) [1]: 0.016 µM; Fu [6]: 0.23%
COc1cc(Nc2cccn3cc(-c4ccc(F)cc4)nc23)ccc1-n1cnc(C)c1 | – | – | – | 0.182 | – | – | –
COc1c(C#N)ccc2[nH]c(-c3nc4n(n3)CCO[C@H]4c3ccc(F)cc3C)cc12 | 0.032 | 5 | 1.52 | 0.034 | 1.71 | -12 | –
COc1c(C#N)ccc2[nH]c(-c3cn4c(n3)C(c3ccc(F)cc3C)CCC4)cc12 (racemic) | 0.112 | 51 | 4.5 | 0.05 | 1.9 | 17 | –
COc1c(C#N)ccc2[nH]c(-c3nc4n(n3)CCOC4c3ccccc3C(F)(F)F)cc12 (racemic) | 0.072 | – | – | 0.041 | – | – | –
COc1c(C#N)ccc2[nH]c(-c3cn4c(n3)[C@H](c3cc(C(F)(F)F)ccc3F)OCC4)cc12 | 0.041 | 35 | 10.6 | 0.074 | 16.3 | 41 | –
COc1c(C#N)ccc2[nH]c(-c3nc4n(n3)CCO[C@H]4c3ccccc3C(F)(F)F)cc12 | 0.045 | 46 | 5.4 | 0.042 | 10.5 | 39 | –
COc1c(C#N)ccc2[nH]c(-c3nc4n(n3)CCO[C@@H]4c3ccccc3C(F)(F)F)cc12 | 0.603 | – | – | 0.295 | – | – | –
COc1c(C#N)ccc2[nH]c(-c3cn4c(n3)[C@@H](c3ccccc3C(F)(F)F)OCC4)cc12 | 0.347 | – | – | 0.251 | – | – | –
COc1c(C#N)ccc2[nH]c(-c3cn4c(n3)C(c3ccccc3Cl)CC(O)(CO)C4)cc12 (stereo unspecified) | 0.039 | – | – | – | – | – | –
COc1c(C#N)ccc2[nH]c(-c3cn4c(n3)C(C(C)c3ccc(F)cc3)OCC4)cc12 (stereo unspecified) | 0.219 | – | – | 0.339 | – | – | –
COc1c(C#N)ccc2[nH]c(-c3nc4n(n3)CCCC4c3ccccc3C(F)(F)F)cc12 (racemic) | 0.036 | – | – | 0.036 to 0.038 | – | – | –
COc1cc(Nc2cccn3cc(-c4ccc(F)cc4)nc23)ccc1C#N | – | – | – | > 10 | – | – | –
N#Cc1ccc(Nc2nc(Cc3c(Cl)cccc3Cl)cc(NCC(O)c3ccccc3)n2)cc1 (stereo unspecified) | – | – | – | 1.67 | – | – | Activity [9]: 244%
COc1c(C#N)ccc2[nH]c(-c3cn4c(n3)[C@H](c3ccccc3C(F)(F)F)OCC4)cc12 (single isomer, unassigned) | 0.018 | 73 | 8.4 | 0.019 | 16.4 | 10 | Drug uptake(free) [1]: 0.034 µM; Fu [6]: 0.21%
COc1c(C#N)ccc2[nH]c(-c3nc4n(n3)CCO[C@H]4c3cccc(F)c3C(F)(F)F)cc12 | 0.059 | 2 | 1.7 | 0.059 | 9.6 | 19 | Drug uptake(free) [1]: 0.009 µM; Fu [6]: 0.09%
COc1c(C#N)ccc2[nH]c(-c3cn4c(n3)[C@H](c3ccccc3Cl)O[C@H](C)C4)cc12 | 0.017 | – | – | – | – | – | –
Cc1cn(-c2ccc3[nH]c(-c4nc5n(n4)CCCC5c4ccccc4C(F)(F)F)cc3c2)cn1 (stereo unspecified) | – | – | – | 0.046 | – | – | –
COc1nc(/C=C/c2nc3n(n2)CCC[C@H]3c2ccccc2C(F)(F)F)ccc1-n1cnc(C)c1 [E-2212] | – | – | – | 0.011 | – | – | –

SMILES | IC50 [2] [µM] | inhibition in vivo at 30 mg/kg [3] [%] | concentration at 4 h [4] [µM] | IC50 [5] [µM] | concentration at 4 h [7] [µM] | Activity [8] [%] | other results
CCc1cc(CCC#N)ccc1N1CCc2c(C)nc(Nc3ccc(C#N)cc3)nc21 | – | – | – | 0.78 | – | – | Activity [9]: 240%
COc1c(C#N)ccc2[nH]c(-c3nc4n(n3)CCO[C@H]4c3cccc(F)c3C)cc12 | 0.031 | 33 | 2.5 | 0.019 | 5.5 | 60 | Drug uptake(free) [1]: 0.009 µM; Fu [6]: 0.17%
COc1c(C#N)ccc2[nH]c(-c3cn4c(n3)[C@H](c3ccccc3Cl)C[C@@H](C)C4)cc12 (racemic) | 0.015 | – | – | – | – | – | –
COc1c(C#N)ccc2[nH]c(-c3cn4c(n3)C(c3ccccc3Cl)CC(C)(O)C4)cc12 (stereo unspecified) | 0.022 | – | – | – | – | – | –
COc1c(C#N)ccc2[nH]c(-c3nc4n(n3)CCO[C@H]4c3cc(C(F)(F)F)ccc3F)cc12 | 0.098 | – | – | 0.107 | – | – | –
COc1c(C#N)ccc2[nH]c(-c3nc4n(n3)CCCC4c3ccc(F)cc3C)cc12 (racemic) | 0.025 | 45 | 0.75 | 0.028 | 0.69 | -9 | –
COc1nc(Nc2cccc3c2nc(-c2cccc(C(F)(F)F)c2)n3C)ccc1-n1cnc(C)c1 | – | – | – | 0.007 | – | – | –
COc1cc2[nH]c(-c3nc4n(n3)CCCC4c3ccccc3C(F)(F)F)cc2cc1C#N (racemic) | 0.107 | – | – | 0.166 | – | – | –
N#Cc1ccc2[nH]c(-c3nc4n(n3)CCCC4c3ccccc3C(F)(F)F)cc2c1 (racemic) | 0.117 | – | – | 0.186 | – | – | –
Cc1cn(-c2ccc3[nH]c(-c4nc(-c5cccc(C(F)(F)F)c5)n(C)n4)cc3c2)cn1 | – | – | – | 0.085 | – | – | –
COc1cc(/C=C/c2nc3n(n2)CCC[C@H]3c2ccccc2C(F)(F)F)ccc1C#N | – | – | – | 0.275 | – | – | –
N#Cc1ccc2cc(-c3nc4n(n3)CCCC4c3ccccc3C(F)(F)F)[nH]c2c1 (racemic) | 3.98 | – | – | 8.5 | – | – | –
N#CCCNc1cc(Cc2c(Cl)cccc2Cl)nc(Nc2ccc(C#N)cc2)n1 | – | – | – | 0.68 | – | – | Activity [9]: 242%
COc1c(C#N)ccc2[nH]c(-c3cn4c(n3)[C@H](c3c(F)cccc3C(F)(F)F)OCC4)cc12 | 0.036 | 40 | 11.3 | 0.042 | 18.7 | 136 | –
COc1c(C#N)ccc2[nH]c(-c3cn4c(n3)[C@H](c3ccccc3Cl)O[C@@H](C)C4)cc12 | 0.066 | – | – | – | – | – | –
COc1nc(-c2nc(Nc3cc(F)cc(C(F)(F)F)c3)n(C)n2)ccc1-n1cnc(C)c1 | 0.019 | 55 | 17.8 | 0.049 | 14 | 53 | metabolised at 0.25 h, 1 µM [10]: 0%; metabolised at 0.25 h, 1 µM [11]: 10%; Drug uptake(free) [1]: 0.069 µM; inhibition at 3 µM [12]: 52%; IC50 [13]: 12.3 µM; IC50 [14]: > 10 µM; logP [15]: 4.24; solubility kinetic [16]: 39 µM (≈ 17.4 µg/mL); Activity [17]: Active; IC50 [18]: 16 µM; metabolised at 0.25 h, 1 µM [19]: 4%; Kp at 4 h [20]: 0.8; Fu [6]: 0.5%; IC50 [21]: 22.1 µM
COCc1ccccc1[C@@H]1OCCn2cc(-c3cc4c(OC)c(C#N)ccc4[nH]3)nc21 | 0.11 | – | – | 0.085 | – | – | –
COc1c(C#N)ccc2[nH]c(-c3cn4c(n3)[C@H](c3ccccc3Cl)OCC4)cc12 | 0.026 | 60 | 8.3 | 0.023 | 23.8 | 61 | Drug uptake(free) [1]: 0.112 µM; Fu [6]: 0.47%
Cn1c(-c2nc3n(n2)CCCC3c2ccccc2C(F)(F)F)cc2cc(C#N)ccc21 (racemic) | 4 | – | – | > 10 | – | – | –
